Test results: ChEMBL document CHEMBL1149331, “Design, synthesis, and structure-activity relationships of haloenol lactones: site-directed and isozyme-selective glutathione S-transferase inhibitors” (J Med Chem, 2004)
Activity calls are given as the source filed them. The rule behind the calls is not given here.

How the values were obtained:
[1] = target: T1, Glutathione S-transferase P (Homo sapiens, UniProt P09211); test: Inactivation of recombinant human Glutathione S-transferase P
Procedure, shortened: (§1)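 Recombinant human GSTP1-1 (E. coli-expressed, glutathione-agarose purified), 0.1 mg/mL, preincubated with haloenol lactone (0.17 mM, added in ethanol; vehicle control) in phosphate buffer pH 7.4 at 30 °C. Aliquots taken at 0, 2, 5, 12 min. Residual activity read by Habig assay: 1.0 mM GSH + 1.0 mM CDNB, 0.1 M phosphate pH 6.5, A340, corrected for nonenzymatic rate; kobs from time course.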
Target sequence in this assay (P09211 2-210 limits assumed): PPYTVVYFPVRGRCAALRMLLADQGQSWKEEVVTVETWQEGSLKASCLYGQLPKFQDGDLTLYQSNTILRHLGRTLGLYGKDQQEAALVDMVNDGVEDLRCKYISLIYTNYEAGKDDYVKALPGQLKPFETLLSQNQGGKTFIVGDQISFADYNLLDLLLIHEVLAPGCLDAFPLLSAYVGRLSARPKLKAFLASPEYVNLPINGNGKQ

[2] = target: T1, Glutathione S-transferase P; test: (§2) Inhibitory activity for human glutathione S-transferase-pi isozyme was determined; procedure, shortened: as §1
Target sequence in this assay (P09211 whole entry): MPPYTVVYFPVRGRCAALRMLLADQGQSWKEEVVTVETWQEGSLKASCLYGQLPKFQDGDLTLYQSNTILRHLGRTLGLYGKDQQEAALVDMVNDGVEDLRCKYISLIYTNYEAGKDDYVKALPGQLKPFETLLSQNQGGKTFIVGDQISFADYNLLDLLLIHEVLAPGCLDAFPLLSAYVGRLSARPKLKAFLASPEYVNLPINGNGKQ

[3] = target: T1, Glutathione S-transferase P; test: as §2; procedure, shortened: as §1; remark: listed apart in the source
Target sequence in this assay (P09211 2-210 limits assumed): as the sequence (P09211 2-210 limits assumed) above

[4] = target: T1, Glutathione S-transferase P; test: (§3) Inhibitory activity for human Glutathione S-transferase P was determined; procedure, shortened: as §1
Target sequence in this assay (P09211 2-210 limits assumed): as above

[5] = target: T1, Glutathione S-transferase P; test: as §3; procedure, shortened: as §1; remark: listed apart in the source
Target sequence in this assay (P09211 whole entry): as the sequence (P09211 whole entry) above

| K obs [1] | Compound | other results |
| --- | --- | --- |
| 0.15 | O=C1O/C(=C/Br)CC1c1ccccc1 (stereo not given) | Ki [2]: 124 µM; Kina [3]: 0.097 min⁻¹ |
| 0.0847 | CCCCCCC1C/C(=C\Br)OC1=O (stereo not given) |  |
| 0.0382 | CCCCCCCCC1C/C(=C\Br)OC1=O (stereo not given) |  |
| 0.101 | O=C1O/C(=C/Br)CC1Cc1ccccc1 (stereo not given) |  |
| 0.0632 | O=C1O/C(=C/Br)CC1CCc1ccccc1 (stereo not given) |  |
| 0.0438 | O=C1O/C(=C/Br)CC1CC1CCCCC1 (stereo not given) |  |
| inactive | COc1ccc(/C=C/CC2C/C(=C\Br)OC2=O)cc1 (stereo not given) |  |
| 0.0364 | O=C1O/C(=C/Br)CC1C/C=C/c1ccc(C(F)(F)F)cc1 (stereo not given) |  |
| 0.0366 | O=C1O/C(=C/Br)CC1CCCCc1ccccc1 (stereo not given) |  |
| 0.0439 | O=C1O/C(=C/Br)CC1CCCc1ccccc1 (stereo not given) |  |
| 0.0421 | O=C1O/C(=C/I)CC1C/C=C/c1ccccc1 (stereo not given) |  |
| 0.0322 | C/C(Br)=C1/CC(C/C=C/c2ccccc2)C(=O)O1 (stereo not given) |  |
| 0.0359 | CCCCCCCCCC1C/C(=C\Br)OC1=O (stereo not given) |  |
| 0.0608 | CCCCCCCC1C/C(=C\Br)OC1=O (stereo not given) |  |
| 0.0499 | O=C1O/C(=C/Br)CC1Cc1ccc2ccccc2c1 (stereo not given) |  |
| 0.0604 | O=C1O/C(=C/Br)CC1C/C=C/c1ccccc1 (stereo not given) | Kina [4]: 0.025 min⁻¹; Ki [5]: 6.1 µM |
